KLK7 zymogen act = activators of human kallikrein-7 zymogen; purified proKLK7, EDANS-DABCYL substrate fluorescence; 100% is mature enzyme control, 0% vehicle; activation, % at 7 µM; actives 0.9% (n = 370,000);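 active = activation above the mean of all tested compounds plus 3 SD, computed per campaign excluding outliers beyond control limits, cut at about 13% in these data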
CRFR2-BP ag = CRF-BP/CRF-R2 complex agonism; HEK293 CRF-R2/CRF-BP, calcium dye fluorescence (FLIPR); percent of saturating CRF peptide response; activation, % at 13.2 µM; actives 0.46% (n = 350,000);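 active = activation of at least 50%, plus an integration ratio under a set limit after plate pattern correction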
CendR NRP1 mod = alters CendR peptide binding to human NRP-1. actives 0.85% (n = 360,000). inhibition, % at 25 µM. FAM-RPARPAR peptide binding to NRP-1, fluorescence polarization. AID 602438;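 active = inhibition or corrected inhibition above about 18%, plus a signal ratio from 0.5 to 1.5, limit read from the data, passing the limit was not always enough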
Target sequence (O14786 whole entry, looked up): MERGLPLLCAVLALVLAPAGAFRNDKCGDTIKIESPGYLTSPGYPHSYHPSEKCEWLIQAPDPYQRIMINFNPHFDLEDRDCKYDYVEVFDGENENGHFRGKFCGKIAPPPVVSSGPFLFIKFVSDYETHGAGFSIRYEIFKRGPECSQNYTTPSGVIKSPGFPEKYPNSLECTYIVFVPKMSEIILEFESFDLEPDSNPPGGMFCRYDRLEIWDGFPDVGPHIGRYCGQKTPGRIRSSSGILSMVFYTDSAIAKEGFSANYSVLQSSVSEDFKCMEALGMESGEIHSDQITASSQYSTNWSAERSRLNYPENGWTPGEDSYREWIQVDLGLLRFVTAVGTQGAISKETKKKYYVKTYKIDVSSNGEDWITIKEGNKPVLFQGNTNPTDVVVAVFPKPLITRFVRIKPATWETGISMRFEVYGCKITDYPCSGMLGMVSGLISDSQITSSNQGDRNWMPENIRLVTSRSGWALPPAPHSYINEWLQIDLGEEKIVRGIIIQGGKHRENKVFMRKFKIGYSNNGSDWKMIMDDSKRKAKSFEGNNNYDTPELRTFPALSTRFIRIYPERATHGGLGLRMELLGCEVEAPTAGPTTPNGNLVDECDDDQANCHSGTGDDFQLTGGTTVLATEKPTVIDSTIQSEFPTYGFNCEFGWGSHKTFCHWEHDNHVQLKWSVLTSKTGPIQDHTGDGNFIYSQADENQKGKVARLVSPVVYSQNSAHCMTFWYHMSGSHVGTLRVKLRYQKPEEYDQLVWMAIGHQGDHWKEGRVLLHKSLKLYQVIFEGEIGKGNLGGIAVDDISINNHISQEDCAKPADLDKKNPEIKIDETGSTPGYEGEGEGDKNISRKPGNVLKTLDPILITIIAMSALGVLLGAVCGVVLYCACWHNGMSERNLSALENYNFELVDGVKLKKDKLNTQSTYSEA
CRFBP-R2 block = blocks CRF-induced signaling of the CRF-BP/CRF-R2 complex | inhibition, % at 11.8 µM | AID 588475 | actives 0.59% (n = 350,000) | HEK293 CRF-R2/CRF-BP, CRF-induced calcium fluorescence;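 active = inhibition of the ligand-induced calcium signal above about 50% at the single tested concentration, limit read from the data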
Tn7 DDE FP = disrupts Tn7 cyclic peptide binding to fibrin D-Dimer-E complex; actives 0.13% (n = 370,000); FP displacement of FITC-Tn7 peptide from fibrin DD(E); 0% = median of compound wells per plate; inhibition, % at 8.3 µM; P02675; AID 720508;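 active = inhibition above the mean of compounds falling within the control limits plus 3 SD of them, cut at about 14% in these data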
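assay system = human clot-derived fibrin DD(E) complex | quantity = Fibrin-DD(E) at 2 µM final | timing = 10 min preincubation, 3 h with tracer, room temperature | signal = fluorescence polarization | measure = percent inhibition | benchmarks = high control wells with 10 µM unlabelled Aha-Tn7 peptide (full inhibition) | replicates = singlicate testing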
DDE Tn6 FP inh = disrupts Tn6 cyclic peptide binding to fibrin D-Dimer-E complex. AID 720509. Fibrin DD(E) TRITC-Tn6 fluorescence polarization displacement. P02675. actives 0.21% (n = 370,000). inhibition, % at 8.3 µM;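 active = inhibition above a per-campaign cutoff: mean of compounds within control limits plus 3 SD, cut at about 15% in these data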
A number is an active result; - = inactive; . = not tested or not shown. Most compounds without a hit are left out; they make up all but 2.9% or so of the library.

SMILES	KLK7 zymogen act	CRFR2-BP ag	CendR NRP1 mod	CRFBP-R2 block	Tn7 DDE FP	DDE Tn6 FP inh
CCCCCC(=O)NC1CCCCN(Cc2cccc(Cl)c2)C1=O (stereo not drawn)	-	.	.	.	-	-
Cc1oc(-c2ccc(C(F)(F)F)cc2)nc1CN(Cc1ccccn1)C[C@@H]1CCC(=O)N1	-	-	30.7	-	-	-
COC(=O)c1c(NC(=O)c2ccco2)sc2c1CCN(C(C)C)C2	-	51.8	-	-	-	-
COC(=O)[C@]1(CNC(=O)c2cc(F)ccc2F)CC(=O)N(C)[C@@H]1c1ccccc1	-	.	.	.	-	-
COc1cccc(CN(C)C(=O)C(CCSC)NS(=O)(=O)c2ccc3c(c2)OCCO3)c1OC (stereo not drawn)	-	-	-	-	-	-
COc1ccc(Cn2c(NC(=O)c3ccccc3)nc(Cc3ccccc3)c2Cc2ccccc2)cc1	-	.	.	.	-	-
CCOC(=O)/C(N=Nc1c(C)n(C)n(-c2ccccc2)c1=O)=C(/O)c1ccccc1	-	-	32.1	-	-	-
COC1=C[C@H](C(=O)NCCNC(C)=O)[C@@]2(C)Cc3ccccc3[C@H]2CC1=O	-	.	.	.	-	-
CCOC(=O)c1ccc(CNC(=O)Cn2nnc(-c3ccccc3)n2)o1	-	143	-	-	-	-
C[C@H](NC(=O)c1nc[nH]c1C(=O)NCc1ccc(CNC(=O)OC(C)(C)C)cc1)c1ccccc1	-	-	28	-	-	-
C[C@H](CO)N1C[C@H](C)[C@@H](CN(C)C(=O)c2ccc3ccn(C)c3c2)OCc2cn(nn2)CCCC1=O	-	-	-	63	-	-
Cc1ccc([C@H]2C(C(=O)O)=CC[C@@H](c3ccc(C)cc3)N2S(=O)(=O)c2ccc(C)cc2)cc1	-	-	-	94	-	-
COc1ccc(-c2cn3cc(C)ccc3n2)cc1F	-	-	-	-	-	-
COc1ccc(/C=C2\CCC(C3CCCC3)C2=O)cc1OC (stereo not drawn)	-	-	-	52.8	-	-
COc1cc(/C=C2/C(=O)ON=C2c2ccccc2)ccc1O	-	-	-	55.7	-	-
ClN=C1C=CC=CC1=NCl	.	.	-	.	.	.
CCOc1ccc(S(=O)(=O)N2CCN(C(=O)c3ccncc3)CC2)cc1	-	-	-	62	-	-
